Entries after “also recorded” stand apart in the source; their conditions may differ.
How the values were obtained:
[1] = type: in vivo, human
Safety evaluation = type: in vivo, human
Summary of the method: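 Adults with chronic musculoskeletal non-cancer pain received one 2-min IV injection in a single-centre, open-label, ascending-dose design, with a 2-person 0.75 mg pretest. Monitoring covered vital signs to 72 h, SpO2 to 8 h, Holter from −30 min to 24 h, ECG at 48/72 h, 72 h labs, and injection-site checks to 6 h. AEs were graded by system/severity and drug relation; groups compared by Fisher's exact or chi-square.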

COc1ccsc1CNCC[C@@]1(c2ccccn2)CCOC2(CCCC2)C1 [Oliceridine, [(3-methoxythiophen-2-yl)methyl]({2-[(9R)-9-(pyridin-2-yl)-6-oxaspiro-[4.5]decan-9-yl]ethyl})amine]
Participants achieving Cmax approximately 2 minutes post-administration ([1]; 0.75 mg group (11 of 12)): 91.7%
Participants reaching Cmax around 5 minutes ([1]; 0.75 mg group (one participant)): 8.3%
Participants attaining peak concentration at about 2 min ([1]; 1.5 mg group (9 of 10)): 90%
Participants attaining peak concentration at about 3 min ([1]; 1.5 mg group (one participant, intravenous line blockage)): 10%
Participants attaining peak at around 10 min ([1]; 3.0 mg group (1 participant)): 10%
Participants attaining peak at about 2 min ([1]; 3.0 mg group (4 of 10)): 40%
Participants attaining peak at approximately 5 min ([1]; 3.0 mg group (5 participants)): 50%
Tmax ([1]; human, plasma, iv): 2.04 to 4.98 min
half-life ([1]; human, plasma, iv): 111 to 125 min
Safety and tolerability (Safety evaluation; Chinese patients with chronic non-cancer pain, 0.75 mg to 3.0 mg): safe and well tolerated
TEAEs leading to discontinuation of the study (Safety evaluation; all doses): none of the TEAEs led to discontinuation of the study
Severe TEAEs (Safety evaluation; all doses, 32 participants): no reports of severe TEAEs
Serious adverse events (SAEs) (Safety evaluation; single IV dose 0.75-3.0 mg, 32 participants): no serious adverse events were observed; also recorded: No SAEs were reported
